Shown are actives, neighbours in structure and some others; about 3.3% of the full set was active somewhere.
PMI activator: activators of human PMI, primary screen, biochemical, fluorescence intensity, near-Km mannose 6-phosphate. Mannose-6-phosphate isomerase (Homo sapiens), P34949. purified human PMI, coupled resazurin fluorescence, 20 min; active compounds read high; 1 = vehicle control, 0 substrate-free wells. activation factor at 20 µM. 0.005% of 190,000 active. AID 1214, 2008;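 active = activation factor of 2 or more at 20 µM, relative to plate controls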
ABCG2 inh: ABCG2 efflux pump inhibitors, primary screen, multiplex with ABCB1, IgMXP3 cells, flow cytometry | inhibition, % at 6.6 µM | Broad substrate specificity ATP-binding cassette transporter ABCG2 (Homo sapiens), Q9UNQ0 | JC-1 efflux | 0.1% of 190,000 active;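 active = inhibition above 80%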;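 note: 0% = DMSO and 100% = nicardipine control wells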
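Measure – % inhibition of efflux relative to nicardipine and DMSO · Test system – ABCG2 IgMXP3 and barcoded ABCB1 CCRF-Adr cell mix · Control set – nicardipine as high control, DMSO as low control · Compound – one concentration, 6.6 µM final · Signal – flow cytometry of retained JC-1 fluorescence · Timing – 10 min exposure at 25 °C with rotation, no wash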
PMI act satM6P: human PMI activators, high substrate, primary screen, biochemical, fluorescence intensity, near-saturating mannose 6-phosphate; Mannose-6-phosphate isomerase (Homo sapiens), P34949; coupled PMI enzyme assay, resazurin fluorescence, 20 min; active compounds read high; 1 = untreated enzyme, 0 = substrate-free blank; activation factor at 20 µM; 0.34% of 190,000 active;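 active = activation factor of 2 or more at 20 µM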
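Test system: Human PMI in coupled enzyme assay | Input: 15 ng/mL PMI | Medium: HEPES-buffered pH 7.4 with magnesium and detergent | Compound: One concentration, 20 µM, in 1% DMSO | Incubation: Enzyme reaction with compound 20 min at room temperature | Detection: Diaphorase-driven resazurin-to-resorufin fluorescence, excitation 544, emission 590 nm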
ROMK mod: ROMK potassium channel modulators, primary screen, cell-based, thallium flux, MLSMR library; 2% of 130,000 active; AID 1918, 2009; B-score at 10 µM; Tet-inducible ROMK, thallium flux fluorescence; actives lie on both sides;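 active = signal ratio slope over the read window, or its plate-corrected B-score, at least 3 SD from the plate mean, either direction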;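 note: B-score of the F/F0 ratio slope over 7 to 12 s after thallium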
ABCB1 inh: ABCB1 efflux pump inhibitors, primary screen, cell-based, multiplex, flow cytometry, ABCG2 counter-screen | ATP-dependent translocase ABCB1 (Homo sapiens), P08183 | CCRF-Adr cells, JC-1 efflux | inhibition, % at 6.6 µM | 0.067% of 190,000 active | AID 1326, 2008; in the data active = inhibition above about 40%;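 note: 0% = vehicle and 100% = reference inhibitor; higher value means more JC-1 retained so stronger ABCB1 efflux block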
KCC2 mod: KCC2 cotransporter modulators, thallium flux, primary screen, cell-based, HEK293 KCC2, FluoZin-2 fluorescence, MLSMR; B-score of Tl+ flux slope (higher = more flux/activation; lower = inhibition) at 10 µM; 2.2% of 190,000 active; Solute carrier family 12 member 5 (Homo sapiens), Q9H2X9; KCC2 cells, thallium flux FluoZin-2 fluorescence;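 active = thallium flux slope and its plate-corrected score both differing from the plate sample mean at a set confidence after two filtering rounds, in either direction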;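 note: slope of fluorescence scaled to starting intensity during 10 to 20 s after thallium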
Target sequence (Q9H2X9 whole entry, looked up): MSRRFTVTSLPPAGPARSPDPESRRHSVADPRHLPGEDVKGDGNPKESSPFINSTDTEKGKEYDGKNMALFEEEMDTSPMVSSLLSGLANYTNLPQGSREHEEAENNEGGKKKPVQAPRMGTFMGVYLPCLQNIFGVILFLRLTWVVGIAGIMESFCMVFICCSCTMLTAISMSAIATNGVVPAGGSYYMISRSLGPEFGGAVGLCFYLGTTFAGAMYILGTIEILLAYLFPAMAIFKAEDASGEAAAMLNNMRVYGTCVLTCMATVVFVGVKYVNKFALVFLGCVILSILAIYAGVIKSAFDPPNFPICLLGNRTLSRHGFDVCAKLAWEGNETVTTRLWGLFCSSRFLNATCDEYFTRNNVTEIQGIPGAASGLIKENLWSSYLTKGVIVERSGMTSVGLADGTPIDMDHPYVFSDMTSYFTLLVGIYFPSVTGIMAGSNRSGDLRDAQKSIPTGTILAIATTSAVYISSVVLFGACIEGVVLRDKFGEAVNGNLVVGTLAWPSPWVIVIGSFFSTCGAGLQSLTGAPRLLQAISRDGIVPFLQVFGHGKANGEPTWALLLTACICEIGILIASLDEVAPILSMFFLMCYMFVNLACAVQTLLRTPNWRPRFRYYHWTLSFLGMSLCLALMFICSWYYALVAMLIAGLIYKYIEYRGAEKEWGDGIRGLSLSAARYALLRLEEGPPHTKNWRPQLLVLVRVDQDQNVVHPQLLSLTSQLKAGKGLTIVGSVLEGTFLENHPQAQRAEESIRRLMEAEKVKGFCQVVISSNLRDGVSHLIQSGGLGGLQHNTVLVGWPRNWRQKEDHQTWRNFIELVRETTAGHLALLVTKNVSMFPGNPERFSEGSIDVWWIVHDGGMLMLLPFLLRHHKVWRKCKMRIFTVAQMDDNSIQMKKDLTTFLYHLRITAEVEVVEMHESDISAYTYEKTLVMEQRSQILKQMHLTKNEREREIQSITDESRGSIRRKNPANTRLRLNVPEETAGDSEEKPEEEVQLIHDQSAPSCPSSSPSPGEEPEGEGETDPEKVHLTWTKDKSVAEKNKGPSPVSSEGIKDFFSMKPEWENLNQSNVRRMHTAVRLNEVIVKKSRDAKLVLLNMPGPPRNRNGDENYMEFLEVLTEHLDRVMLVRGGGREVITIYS
KCC2 sec1: KCC2 modulators in sodium-free buffer, confirmation, cell-based, HEK293 KCC2, thallium flux, secondary assay; shares compounds with KCC2 mod; FluoZin2 fluorescence; active compounds read high; normalised thallium flux (F/F0 slope) at 10 µM; 15% of 3,700 active;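 active = thallium flux slope above the same plate's solvent-only control mean plus 3 SD; inconclusive = the two replicate wells disagree; inactive = no significant difference from solvent-only control wells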
KCC2 bumet counter: thallium flux persisting under bumetanide in KCC2 cells, confirmation, counter-screen for KCC2 modulator project, cell-based, HEK293 KCC2, FluoZin2, secondary assay 3 | 49% of 3,700 active | shares compounds with KCC2 mod | normalized thallium flux at 10 µM | HEK293-KCC2 + bumetanide/ouabain; active compounds read high;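 active = thallium entry rate above the same plate's blocked-transporter control wells by more than 3 SD; inconclusive = the two repeat wells disagree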;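 note: raw slope of fluorescence over initial fluorescence between 10 and 20 s after thallium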
KCC2 sec2: KCC2 modulators without ouabain present, confirmation, cell-based, HEK293 KCC2, thallium flux, FluoZin2, secondary assay 2; shares compounds with KCC2 mod; normalized thallium flux at 10 µM; 23% of 3,700 active; thallium flux FluoZin2 fluorescence; actives lie on both sides; F/F0 rise rate, 10–20 s post-thallium;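 active = thallium flux slope more than 3 SD above or below the plate's solvent-only control mean, mostly below; inconclusive = the two repeat wells disagreed; inactive = no significant shift from solvent-only controls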;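 note: raw slope with 0.1% DMSO as baseline and bumetanide as block control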
HEK293 Tl flux: thallium flux modulation in parental HEK cells, confirmation, counter-screen for KCC2 modulator project, cell-based, counterscreen 1. thallium flux rate (normalised fluorescence) at 10 µM. shares compounds with KCC2 mod. 46% of 3,700 active. AID 1716, 2009. HEK293 parental cells, thallium flux FluoZin2, ouabain; baseline-ratio fluorescence slope, 10–20 s after thallium;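 active = thallium flux rate significantly above the same plate's solvent-only control wells, beyond their mean plus 3 SD; inconclusive = the two replicate wells gave conflicting results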
KCC2 ouabain: KCC2 inhibitors and activators, ouabain retest, confirmation, HEK-KCC2 cells; HEK293-KCC2, thallium flux FluoZin2 fluorescence; bidirectional: low = inhibitor, high = activator; raw Tl+ flux slope (below DMSO = inhibition, above = activation) at 10 µM; 48% of 3,700 active; shares compounds with KCC2 mod;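 active = thallium flux slope beyond 3 SD from same-plate DMSO control mean in most replicates, usually higher, sometimes lower; inconclusive = repeat tests gave conflicting results; inactive = no significant difference from controls in most replicates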;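 note: slope of initial-normalized fluorescence between seconds 10 and 20 after thallium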
HEK counter2: native HEK Tl+ uptake effects, second counter-screen – HEK cells, counterscreen 2, counter-screen for KCC2 modulator project, confirmation. thallium flux slope at 10 µM. shares compounds with KCC2 mod. AID 1718, 2009. HEK293 parental, thallium flux FluoZin-2 fluorescence slope. 33% of 3,700 active;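 active = thallium flux slope above the same plate's solvent-control mean plus 3 SD in both duplicate wells; inconclusive = duplicate wells that disagreed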;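 note: run without ouabain in cells lacking the KCC2 cotransporter; slope of fluorescence scaled to its starting value between 10 and 20 s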
The depositor's hits bear a star; ? = inconclusive; · = no result given.

SMILES | PMI activator | ABCG2 inh | PMI act satM6P | ROMK mod | ABCB1 inh | KCC2 mod | KCC2 sec1 | KCC2 bumet counter | KCC2 sec2 | HEK293 Tl flux | KCC2 ouabain | HEK counter2
CC(=O)c1ccc(NC(=O)c2ccn(C(=O)OCC(C)C)n2)cc1 | 1 | 9.9 | 0.9 | -0.059 | 1.4 | 0.0732 | · | · | · | · | · | ·
O=C1CCCc2c1[nH]c1ccccc21 | 0.9 | 3.4 | 0.9 | 0.502 | 0.6 | · | · | · | · | · | · | ·
COc1cccc(OCC(=O)NNC(=S)Nc2ccc(Cl)cc2Cl)c1 | 0.8 | -0.5 | 1 | 1.01 | -0.6 | 5.54* | 0.00738 | 0.0148* | 0.0282 | 0.0139* | ? | 0.0139*
COc1ccc(NC(=O)CN2CCC(C(N)=O)(N3CCCCC3)CC2)c(OC)c1 | 0.9 | 42.4 | 1 | 0.101 | 1.1 | 1.32 | · | · | · | · | · | ·
CC1Cc2ccccc2N1C(=O)c1cc2sccc2n1Cc1ccc(F)cc1 (configuration not stated) | 0.8 | 1.2 | 0.9 | · | 0.6 | -0.00436 | · | · | · | · | · | ·
O=C1CN(c2nc(-c3cccs3)nc3sc4c(c23)CCCC4)CCN1 | 1.5 | -1.2 | 2.2* | 1.27 | -0.2 | 16.3* | 0.00749 | 0.00976* | 0.0304 | 0.0103* | ? | 0.0105
Cc1ccc(Nc2nnc(SCC(=O)Nc3cccc(S(=O)(=O)NC4=NCCCCC4)c3)s2)c(C)c1 | 0.9 | -3.0 | 0.9 | -1.44 | -0.2 | 1.3 | 0.00715 | 0.00477 | 0.0296 | 0.0052* | 0.0168* | 0.00905
O=C(N/N=C\c1ccccn1)c1ccccc1O | 0.9 | 15.5 | 0.9 | · | 0.1 | 5.43* | 0.019 | 0.0129* | ? | 0.015* | 0.0223* | 0.0174*
c1cnc(-c2noc(CN3CCN(C4CCCC4)CC3)n2)cn1 | 1 | 2.3 | 1 | -0.11 | 0.7 | 0.123 | · | · | · | · | · | ·
c1cnc2c(SCc3ccc(-c4nnco4)cc3)cccc2c1 | 1 | 0.3 | 1 | -0.61 | 0.3 | -5.67* | 0.0106 | 0.0146* | 0.0354 | 0.00408 | 0.0211* | 0.0121
CNS(=O)(=O)c1cc2c3c(cccc3c1)C(=O)NC2=O | 1 | 5.8 | 0.9 | 1.11 | 1.0 | 0.425 | · | · | · | · | · | ·
COCCCNCC(=O)Nc1ccc(OC(F)(F)F)cc1 | 1 | 13.7 | 1 | · | 0.3 | 3.65* | 0.00911 | 0.00622 | 0.0295 | 0.00715 | 0.0269 | 0.0098
COc1ccc(C2C(C#N)=C(N)Oc3cc(C)[nH]c(=O)c32)c(OC)c1OC (configuration not stated) | 0.9 | 0.0 | 1 | 0.598 | 0.0 | · | 0.00931 | 0.00631 | 0.0341 | 0.00876 | 0.0195 | 0.0121
Cc1ccc(C(=O)NC(=S)Nc2ccccc2N2CCCC2)cc1[N+](=O)[O-] | 0.8 | 15.3 | 1 | 0.0862 | 2.6 | 5.49* | 0.00758 | 0.0424* | 0.0327 | 0.0176* | 0.0397* | 0.0116*
O=c1c2sc3ccccc3c2[nH]c(=S)n1CCN1CCOCC1 | 0.8 | 7.0 | 0.9 | 1.9 | -0.4 | 8.63* | 0.0165 | 0.0165* | 0.0331 | 0.0191* | 0.0245* | 0.0195*
CC1(C)C/C(=N\NC(=S)Nc2ccccc2F)c2cc(O)ccc2O1 | 0.9 | 3.7 | 1 | 0.363 | -0.3 | -0.464 | · | · | · | · | · | ·
Cc1csc(NC(=O)C2CC(=O)N(Cc3ccco3)C2)n1 (configuration not stated) | 1 | -0.3 | 0.9 | 0.475 | -0.1 | 2.83* | 0.00579 | 0.00458 | 0.0299 | 0.0078 | 0.0187 | 0.00979
COC(=O)c1ccc(CSc2nc3ccccc3c(=O)n2CC(C)C)o1 | 0.9 | 9.5 | 0.9 | · | 2.2 | 7.57* | 0.00737 | 0.0178* | 0.0347 | 0.017* | ? | 0.0173*
O=C(Nc1cccc2ccccc12)N1CCN(c2ncccn2)CC1 | 0.7 | 7.3 | 0.3 | -1.8 | 0.5 | -4.06* | 0.0111 | ? | 0.0325 | 0.00843 | 0.0183 | 0.0106
CC(CCc1ccccc1)NC(=O)/C=C/c1ccc(Cl)cc1 (configuration not stated) | 0.9 | 14.9 | 0.9 | 0.733 | 0.9 | -8.08* | 0.00733 | 0.00559 | 0.0268 | 0.00654 | 0.018 | 0.00932
COc1ccc(CCNc2oc(COc3ccc(Br)cc3)nc2C#N)cc1OC | 0.9 | 5.9 | 0.9 | · | 0.9 | · | · | · | · | · | · | ·
S=C(Nc1ccccc1)Nc1nccs1 | · | · | · | · | · | 138* | 0.0101* | 0.0836* | 0.05* | 0.0696* | 0.0687* | 0.0393*
CCOc1ccc2nc(SC3CC(=O)N(c4ccc(OC)cc4OC)C3=O)sc2c1 (configuration not stated) | 0.8 | 7.3 | 0.9 | 1.16 | 1.0 | 5.75* | 0.00695 | 0.013* | 0.0347 | 0.0143* | ? | 0.0173*
Cc1ccc(/C=N/n2c(-c3ccc(Cl)cc3)n[nH]c2=S)o1 | · | · | · | 0.665 | · | 7.94* | 0.0157* | 0.0349* | 0.0377 | 0.0115* | 0.0258 | ?
CC(C)c1ccccc1OCCNS(C)(=O)=O | 1 | 1.7 | 0.9 | · | 0.4 | 0.137 | · | · | · | · | · | ·
